TRPC4 potent = TRPC4 (mouse) allosteric potentiation; Q9QUQ5; HEK293 TRPC4beta/mu-opioid, DAMGO EC20, Fluo-4 Ca2+ flux; active compounds read high; B-score at 10 µM; 310,000 compounds, 0.42% hits;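 active = B-score of calcium response area above 5 SD of library B-scores, with initial fluorescence ratio within 5 SD of library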
TRPC6 act = mouse TRPC6 channel activation | 310,000 compounds, 0.13% hits | HEK293-TRPC6 membrane potential dye fluorescence; active compounds read high | B-score at 10 µM;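 active = B-score of the integrated fluorescence ratio above library mean plus 3 SD, and starting fluorescence ratio within library mean plus 5 SD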;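 also: higher score means more depolarization so channel activation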
Target sequence (Q61143 whole entry, looked up): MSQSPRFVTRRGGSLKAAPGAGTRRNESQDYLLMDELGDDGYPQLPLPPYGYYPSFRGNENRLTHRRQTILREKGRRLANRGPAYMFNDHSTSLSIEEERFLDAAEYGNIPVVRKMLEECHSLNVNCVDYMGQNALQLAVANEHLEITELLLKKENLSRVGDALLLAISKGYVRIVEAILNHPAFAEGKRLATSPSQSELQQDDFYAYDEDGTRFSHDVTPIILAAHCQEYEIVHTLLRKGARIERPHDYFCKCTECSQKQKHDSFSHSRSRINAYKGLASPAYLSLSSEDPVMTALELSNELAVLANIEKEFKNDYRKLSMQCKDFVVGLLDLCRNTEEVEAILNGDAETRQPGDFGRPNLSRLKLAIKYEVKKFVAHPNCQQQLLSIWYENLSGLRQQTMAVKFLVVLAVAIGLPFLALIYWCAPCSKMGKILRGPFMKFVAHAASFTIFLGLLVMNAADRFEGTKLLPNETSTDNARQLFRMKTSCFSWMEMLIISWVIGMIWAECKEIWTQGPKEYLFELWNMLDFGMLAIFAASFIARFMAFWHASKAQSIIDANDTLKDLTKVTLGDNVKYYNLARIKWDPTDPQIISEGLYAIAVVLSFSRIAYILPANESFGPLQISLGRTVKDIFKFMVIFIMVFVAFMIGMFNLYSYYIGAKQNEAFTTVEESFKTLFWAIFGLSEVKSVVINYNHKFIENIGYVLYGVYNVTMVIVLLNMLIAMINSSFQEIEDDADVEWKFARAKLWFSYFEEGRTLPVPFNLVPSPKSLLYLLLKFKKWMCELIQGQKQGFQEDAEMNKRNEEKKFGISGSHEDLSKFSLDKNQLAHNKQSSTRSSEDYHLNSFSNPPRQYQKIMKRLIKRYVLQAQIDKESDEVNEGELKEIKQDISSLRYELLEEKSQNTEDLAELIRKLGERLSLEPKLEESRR
TRPC4 block = blocks the mouse TRPC4 cation channel. Q9QUQ5. HEK293 TRPC4beta/mu-opioid, DAMGO-evoked Fluo4 calcium flux; active compounds read low. B-score at 10 µM. 300,000 compounds, 0.39% hits;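 active = B-score over 3 SD under the library average, no early fluorescence shift, positive overall ratio signal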
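test system = HEK293 cells with stable TRPC4beta plus mu-opioid receptor expression | detection = Fluo4 Ca2+ flux fluorescence | read-out = integrated fluorescence ratio relative to baseline, converted to per-well B score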
TRPC4 agonist = TRPC4 (mouse) channel activation; Q9QUQ5; 310,000 compounds, 0.49% hits; B-score at 10 µM; HEK293 TRPC4beta/mu-opioid, Fluo4 calcium fluorescence; active compounds read high;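 active = B-score above 5 SD of library B-scores, and initial fluorescence ratio not above library mean plus 5 SD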;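 also: positive B-score marks a calcium rise read as TRPC4 activation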
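system = HEK293 cells stably co-expressing mouse TRPC4beta and mu-opioid receptor | schedule = Fluo4 dye loading 45 min at room temperature, 110 s recording | measure = B-scored integrated calcium fluorescence ratio | signal = Fluo4 calcium-sensitive dye fluorescence, kinetic, 1 Hz baseline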
TRPC6 inhibitor = inhibitors of mouse TRPC6 channel; Q61143; HEK293-TRPC6, membrane potential dye, ACh-evoked depolarization; active compounds read low; B-score at 10 µM; 310,000 compounds, 1.1% hits;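 active = B-score under library mean minus 3 SD, initial fluorescence not abnormally high, positive integrated signal ratio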;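 also: B-score derived from integrated fluorescence ratio over the kinetic read; more negative B-score means stronger inhibition of depolarization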
Large screens that a line does not name were inactive. Hits are enriched below; roughly 2.3% of the tested compounds scored in any of these assays.

CN(C)C(CNC(=O)c1ccc(C(F)(F)F)cc1)c1ccco1 (stereo not given)	TRPC4 block -7, TRPC4 agonist 86
Cc1cccn2c(CN(C)CC3Cc4ccccc4O3)c(C(=O)N3CCCCC3)nc12 (stereo not given)	none
Cc1cc(C(=O)C[N+]2(C)CCOCC2)c(C)n1-c1ccc(Br)cc1	none
CCN(CCNC(=O)C1CCN(Cc2nc(-c3cccc(Cl)c3)oc2C)CC1)c1ccccc1	none
CC(COc1ccccc1Cc1ccccc1)N1CCCCC1 (stereo not given)	TRPC6 act 11.8, TRPC4 agonist 67
CC(Sc1nc2sc3c(c2c(=O)n1-c1ccccc1)CCCC3)C(=O)O (stereo not given)	TRPC4 potent 17
COc1cc(OC)c(CN2CCC(Cc3ccccc3)CC2)cc1Br	TRPC4 agonist 108
CNC(=O)c1cc2cc(OC)ccc2oc1=O	none
CC1CCCC(C)N1CCNC(=O)CCc1nnc2n(Cc3ccccc3)c(=O)c3ccccc3n12 (stereo not given)	none
O=C(Nc1ccc2c(c1)OCO2)c1cnn2cccnc12	TRPC4 potent 50
Cc1ccc(NC(=O)CSc2nnc(-c3ccncc3)n2C)cc1S(=O)(=O)N1CCOCC1	none
CCNC(=O)/C(C#N)=C/c1c(N2CCN(c3ccc(OC)cc3)CC2)nc2c(C)cccn2c1=O	none
CCOc1ccc(S(=O)(=O)Nc2cccc(Cl)c2)cc1	none
O=C(NCC(=O)N1CCN(S(=O)(=O)c2ccccc2F)CC1)c1ccc(Br)o1	none
COc1cccc(C(=O)NNC(=O)Cc2cccs2)c1	none
c1ccc2[nH]c(CCCCc3nc4ccccc4[nH]3)nc2c1	TRPC4 block -6
CN1CCN(C(=O)N2c3ccccc3C=Cc3ccccc32)CC1	TRPC4 potent 13
COc1ccc(NC(C#N)c2ccccc2OCc2ccccc2)cc1 (stereo not given)	TRPC4 potent 10
O=C(O)CCCN1C(=O)/C(=C\c2ccc(-c3nc4ccccc4s3)o2)SC1=S	TRPC4 potent 19
Cc1cccc2c1c(N=NC(N)=S)c(O)n2C1OC(CO)C(O)C(O)C1O (stereo not given)	none
Cc1cccc(/C=N/NC(=O)c2cc(Br)ccc2O)n1	TRPC4 potent 65
COc1cc(NC(=O)CCN2CCN(CCO)CC2)cc(OC)c1	TRPC4 agonist 45
CCNC(=S)N/N=C/c1cc(C)n(-c2ccc(Cl)cc2)c1C	TRPC4 potent 22
C/C(=N\Nc1nc(-c2ccccn2)nc2ccccc12)c1ccc(F)cc1	none
CCOC(=O)c1c(-c2ccc(C)cc2)csc1NC(=O)C1CC=CCC1C(=O)O (stereo not given)	none
O=C(O)CCCC(=O)N1CCN(C(c2ccccc2)c2ccccc2)CC1	none
CC1c2ccccc2SC(CCCN(C)C)c2ccccc21 (stereo not given)	none
COc1ccc(CCC(=O)Nc2cc(Cl)ccc2N2CCN(C)CC2)cc1	TRPC4 potent 12
Cc1cccc2sc(N(CCN(C)C)C(=O)c3cc(Cl)sc3Cl)nc12	TRPC4 potent 12
O=C(CSc1nncs1)NCc1ccc(F)cc1	none
O=C(CCS(=O)(=O)c1ccccc1)NCCS(=O)(=O)c1ccccc1	none
Cc1cccc(OCCCOc2cccc3cccnc23)c1C	TRPC4 potent 11
CCc1ccc(OCCOCC(O)CNC2CCCC2)cc1 (stereo not given)	TRPC4 block -5
CC(C)(O)C#Cc1ccc(C(=O)N2CCN(c3ccc(Cl)cc3)CC2)cc1	none
Cc1nc(=O)c(-c2ccccc2)c(C)n1-c1cccc(/C=C/C(=O)O)c1	none
C/C(=N\N1CCN(C)CC1)c1ccc(OC(F)F)cc1	none
CN(C)c1ccc(C(=S)N2CCN(c3ccc([N+](=O)[O-])cc3)CC2)cc1	TRPC4 potent 19
O=C(NCc1ccc2c(c1)OCO2)C1CCC(=O)N1C1CCCC1 (stereo not given)	none
CC(=O)N(CCC(Cc1ccccc1)c1ccc2c(c1)OCO2)Cc1ccccc1F (stereo not given)	none
C=CCOc1ccc(Br)cc1CNC(C)(C)CO	TRPC4 block -7
CC(=O)c1cccc(OCC(O)CNCCc2ccc(Cl)cc2)c1 (stereo not given)	TRPC4 potent 10
COc1ccc(C2=NCCc3cc(OC)c(OC)cc32)cc1	none
CC(OC(=O)c1cccc(S(=O)(=O)N2CCCCCC2)c1)C(=O)Nc1ccc(S(N)(=O)=O)cc1 (stereo not given)	none
Cc1ccc(C)c2nc(Cl)c(C3NC(=O)c4ccccc4N3)cc12 (stereo not given)	TRPC4 potent 15
CCCC/C(O)=C1\C(=O)CC(C)(C)CC1=Nc1ccc(OC)cc1	TRPC4 potent 12
COc1ccc(NC(C)=O)cc1NC(C)C(=O)Nc1cc(C(F)(F)F)ccc1N1CCOCC1 (stereo not given)	TRPC4 potent 27
CCCCN(C)CCNC(=O)c1cc2c(-c3cccc(OC)c3)nn(C)c2s1	TRPC4 potent 25
CC(C)c1ccc(C(C)NCCS(=O)(=O)c2ccc(Br)cc2)cc1 (stereo not given)	TRPC4 potent 19
COc1ccc(OCC(O)CNC2CCCC2)cc1 (stereo not given)	none
Clc1ccc2nc(CN3CCCc4ccccc43)cn2c1	TRPC4 potent 21
CCN(C(=O)CN1C(=O)COc2ccc(S(=O)(=O)N3CCCCCC3)cc21)c1cccc(C)c1	none
CCOC(=O)/C(=C\c1ccc(Cl)cc1)c1nc2sc(C)c(C)c2c(=O)[nH]1	TRPC4 potent 11
Cc1ccccc1C1=NC(C(F)(F)F)(C(F)(F)F)c2c(n(C)c(=O)n(C)c2=O)N1	none
CCCCn1c(N)c(N(CCOC)C(=O)c2ccc(-c3ccc(C(C)=O)cc3)o2)c(=O)[nH]c1=O	TRPC4 potent 92
Oc1c(Cl)cc(Cl)cc1Sc1cc(Cl)cc(Cl)c1O	TRPC4 agonist 86, TRPC6 inhibitor -8.4
COc1ccc(/C=C(\NC(=O)c2ccc(C)cc2)C(=O)NCCCn2ccnc2)cc1OC	none
N=c1oc2ccc(Cl)cc2cc1C(=O)NC1CCCCCC1	TRPC4 potent 18
Cc1ccc(S(=O)(=O)NCCCNS(=O)(=O)c2ccccc2[N+](=O)[O-])cc1	none
CCCCn1c(N)c(N(CC(C)C)C(=O)C2CCCO2)c(=O)[nH]c1=O (stereo not given)	none
CCC(=O)N1CCc2cc(Br)cc(S(=O)(=O)NCCCN(C)Cc3ccccc3)c21	TRPC4 potent 40, TRPC4 agonist 82
CC1CCN(C2=C(NS(=O)(=O)c3ccc(Br)cc3)C(=O)c3ccccc3C2=O)CC1	none
COc1cc(OC)cc(C(=O)NC2CCCN(Cc3ccc(Cl)cc3)C2)c1 (stereo not given)	TRPC4 agonist 92
CC(C)OCCCn1c(=N)c(C(N)=S)cc2c(=O)n3ccccc3nc21	TRPC6 inhibitor -7.62
Cc1ccc(C)c(N(CC(=O)NC2CCCC2)C(=O)c2csnn2)c1	TRPC4 block -10, TRPC4 agonist 70
Cc1cccn2c(=O)c3cc(C#N)c(=NC(=O)c4ccccc4)n(Cc4ccco4)c3nc12	none
CN(C)C(CNC(C(=O)Nc1ccc(F)cc1)c1ccccc1)c1ccccc1 (stereo not given)	TRPC4 agonist 139
CCc1ccc(NC(=O)N(CCN(C)C)C(C)c2cccnc2)cc1 (stereo not given)	TRPC4 agonist 72

Screening results (PubChem)
